Reference: ChEMBL document CHEMBL1165896, “Design, synthesis and evaluation of mutual prodrug of 4-biphenylacetic acid and quercetin tetramethyl ether (BPA-QTME) as gastrosparing NSAID” (Eur J Med Chem, 2010)
≈ marks a conversion by molar mass, not a printed value.

What was measured:
[1] = Partition coefficient log P by shake flask method; type: physicochemical; details: octanol/water
Procedure, shortened: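 Shake flask in n-octanol/phosphate buffer pH 7.4. Compound-saturated octanol shaken with an equal volume of buffer for 24 h at 25 °C, then left 30 min to separate. Both phases quantified by UV against calibration plots.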

[2] = Aqueous solubility at pH. 4; type: physicochemical
[3] = Chemical stability assessed as half life of hydrolysis at pH 2; type: physicochemical; details: buffer
Procedure, shortened: (§1)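 Compound dissolved in preheated HCl buffer pH 2 or isotonic phosphate buffer pH 7.4 and held at 37 °C. Pseudo-first-order rate constants taken from semilog plots of concentration versus time.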

[4] = Chemical stability assessed as half life of hydrolysis at pH 7.4; type: physicochemical; details: buffer; procedure, shortened: as §1
[5] = Stability in presence of 80% human plasma assessed as half life; type: ADME, cell-free
Procedure, shortened: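 Citrated human plasma diluted 4:1 with isotonic phosphate buffer pH 7.4 (80% plasma), preheated, shaken at 37 °C. Compound added from a 1 mg/ml stock; samples at intervals diluted and read at 253 nm for released BPA. Rate constant and t½ taken from the linear part of the log BPA concentration versus time plot.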

[6] = Antioxidant activity in stomach assessed as superoxide dismutase activity measured per mg of protein (RVb = 325.40 +/- 69 U); type: functional
[7] = Antioxidant activity in stomach assessed as catalase activity measured per mg of protein (RVb = 28.38 +/- 2.85 U); type: functional
[8] = Antioxidant activity in stomach assessed as lipid peroxidation measured per mg of protein (RVb = 4.61 +/- 1.28 nmole); type: functional, tissue-based
[9] = Antioxidant activity in stomach assessed as myeloperoxidase activity relative to control; type: functional
Procedure, shortened: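 Stomach homogenate from ulcer-study rats (0.01 M phosphate buffer), spun 10,000 rpm, 10 min, 10 °C. Supernatant mixed with o-phenylenediamine (660 µg/ml) and started with 300 mM H2O2; A492 read every 30 s for 5 min. ΔOD/min expressed as % of control activity.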

[10] = tested on: Mus musculus; test: Analgesic activity in mouse assessed as inhibition of acetic acid-induced writhing at 10 mg/kg, po relative to control; type: functional
Procedure, shortened: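 Male LACCA mice (25–35 g), fasted overnight, dosed orally in 0.5% CMC (0.1 ml/10 g) 1 h before 1% acetic acid, 10 ml/kg i.p. Writhes counted over 20 min starting 3 min post-challenge. % inhibition = (1 − Nt/Nc) × 100 versus vehicle controls. Mean ± SE of five experiments.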

[11] = tested on: Rattus norvegicus; test: Toxicity in Sprague-Dawley rat assessed as ulcer index at dose molar equivalent to 54 mg/kg, po; type: organism-based; set-up: dose 54 mg/kg, route oral; details: in vivo
Procedure, shortened: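 Overnight-fasted Sprague-Dawley rats given oral doses equimolar to BPA 54 mg/kg; vehicle controls. Killed 4 h after dosing; stomachs opened along greater curvature, saline-washed and scored: 0 none, 1 punctiform <1 mm, 3 filiform <5 mm, 4 punctiform >1 mm or filiform >5 mm. Mean ± SE of five experiments.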

[12] = tested on: Rattus norvegicus; test: Antiinflammatory activity in Sprague-Dawley rat assessed as reduction in carrageenan-induced paw edema at dose molar equivalent to 15 mg/kg, po after 4 hrs (RVb = 78.4+/- 2.53%); set-up: scale not given: the % may be the effect or the level left
[13] = tested on: Rattus norvegicus; test: Antiinflammatory activity in Sprague-Dawley rat assessed as reduction in carrageenan-induced paw edema at dose molar equivalent to 15 mg/kg, po after 5 hrs (RVb = 65.2+/- 1.96%); set-up: scale not given: the % may be the effect or the level left
[14] = tested on: Rattus norvegicus; test: Antiinflammatory activity in Sprague-Dawley rat assessed as reduction in carrageenan-induced paw edema at dose molar equivalent to 15 mg/kg, po after 2 hrs (RVb = 68.8 +/- 2.06%); set-up: scale not given: the % may be the effect or the level left
[15] = tested on: Rattus norvegicus; test: Antiinflammatory activity in Sprague-Dawley rat assessed as reduction in carrageenan-induced paw edema at dose molar equivalent to 15 mg/kg, po after 3 hrs (RVb = 81.1+/- 2.43 %); set-up: scale not given: the % may be the effect or the level left

logP [1] | solubility [2] [µg/mL] | half-life [3] [h] | half-life [4] [h] | half-life [5] [h] | SMILES | Activity [6] [U/mg protein] | Activity [7] [U/mg protein] | Activity [8] [nM] | Activity [9] [%] | inhibition in vivo at 10 mg/kg [10] [%] | UI [11] | Activity [12] [%] | Activity [13] [%] | Activity [14] [%] | Activity [15] [%]
3.95 | 14.5 (≈ 26.2 µM) | > 100 | > 38 | 0.33 | COc1cc(OC)c2c(=O)c(OC(=O)Cc3ccc(-c4ccccc4)cc3)c(-c3ccc(OC)c(OC)c3)oc2c1 | 223 | 22.4 | 6.42 | 118.93 | 62.4 | 0.45 | 31.6 | 33.1 | 34.2 | 37.5
 |  |  |  |  | O=C(O)Cc1ccc(-c2ccccc2)cc1 [FELBINAC] | 26.2 | 3.52 | 22.6 | 238.47 | 68.6 | 6.2 | 25.2 | 29.1 | 26.9 | 26.5
